According to ChEMBL document CHEMBL4616723, “Discovery of Antibacterials That Inhibit Bacterial RNA Polymerase Interactions with Sigma Factors” (J Med Chem, 2020):
Values after ≈ are worked out from the molar mass of the structure shown. Active and inactive are the calls of the source. The calls are words filed in the database; no cut-off is given here.

Legend:
Streptococcus pneumoniae [1] = experiment: Antibacterial activity against Streptococcus pneumoniae ATCC 49619 after 16 to 20 hrs by CLSI based-broth microdilution method; assay type: functional
[2] = system: Staphylococcus saprophyticus; experiment: Antibacterial activity against Staphylococcus saprophyticus ATCC 15305 after 20 hrs by CLSI based-broth microdilution method; assay type: functional; conditions: subsp. saprophyticus ATCC 15305, 20 h
Enterococcus faecalis = experiment: Antibacterial activity against Enterococcus faecalis ATCC 19433 after 20 hrs by CLSI based-broth microdilution method; assay type: functional; conditions: ATCC 19433, 20 h
[3] = Haemolytic activity in human erythrocytes at 0.1 to 10 ug/ml relative to control; assay type: ADME, cell-based, Erythrocyte; conditions: read-out: Activity
Outline: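 Human erythrocytes washed in 150 mM NaCl, resuspended in PBS pH 7.4 (2% blood); compound at final 0.1, 1 and 10 μg/mL (0.5% DMSO) for 45 min at 37 °C, n = 6; spun at 500g, 4 °C; supernatant absorbance read at 540 nm; 1% Triton X-100 as positive and PBS as negative control; % lysis calculated.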

Staphylococcus aureus [4] = experiment: Effect on total RNA level in Staphylococcus aureus ATCC 29213 at 1/4 to 1/8 times MIC by fluorimetric method; assay type: functional
A549 = experiment: Cytotoxicity against human A549 cells after 48 to 72 hrs by MTT assay; assay type: cell-based
Streptococcus pyogenes = experiment: Antibacterial activity against Streptococcus pyogenes ATCC 19615 after 20 hrs by CLSI based-broth microdilution method; assay type: functional; conditions: ATCC 19615, 20 h
Klebsiella pneumoniae = experiment: Antibacterial activity against Klebsiella pneumoniae ATCC 700603 after 20 hrs by CLSI based-broth microdilution method; assay type: functional; conditions: ATCC 700603, 20 h
Acinetobacter baumannii = experiment: Antibacterial activity against Acinetobacter baumannii ATCC 19606 after 20 hrs by CLSI based-broth microdilution method; assay type: functional; conditions: ATCC 19606 = CIP 70.34 = JCM 6841, 20 h
Staphylococcus aureus [5] = experiment: Antibacterial activity against Staphylococcus aureus ATCC 25923 after 20 hrs by CLSI based-broth microdilution method; assay type: functional; conditions: ATCC 25923, 20 h
Streptococcus agalactiae [6] = experiment: Antibacterial activity against Streptococcus agalactiae ATCC 12386 after 20 hrs by CLSI based-broth microdilution method; assay type: functional; conditions: ATCC 12386, 20 h
[7] = Inhibition of Escherichia coli RNAP/sigma-70 protein-protein interaction assessed as reduction in RNA synthesis preincubated for 10 mins followed by sigma-70/DNA template/AGU/ApU/alpha [32P]GTP addition and measured after 10 mins by phosphorimaging analysis
Pseudomonas aeruginosa = experiment: Antibacterial activity against Pseudomonas aeruginosa ATCC 27853 after 20 hrs by CLSI based-broth microdilution method; assay type: functional; conditions: ATCC 27853, 20 h
[8] = Therapeutic index, ratio of CC50 for human A549 cells to MIC for Streptococcus pneumoniae ATCC 49619; assay type: toxicity; conditions: read-out: TI
[9] = Therapeutic index, ratio of CC50 for human HepG2 cells to MIC for Streptococcus pneumoniae ATCC 49619; assay type: toxicity; conditions: read-out: TI
Staphylococcus aureus [10] = experiment: Antibacterial activity against Staphylococcus aureus ATCC 29213 after 20 hrs by CLSI based-broth microdilution method; assay type: functional; conditions: ATCC 29213, 20 h
Enterobacter cloacae = experiment: Antibacterial activity against Enterobacter cloacae ATCC 13047 after 20 hrs by CLSI based-broth microdilution method; assay type: functional; conditions: subsp. cloacae ATCC 13047, 20 h
Escherichia coli = experiment: Antibacterial activity against Escherichia coli ATCC 25922 after 20 hrs by CLSI based-broth microdilution method; assay type: functional; conditions: ATCC 25922, 20 h
[11] = system: Staphylococcus epidermidis; experiment: Antibacterial activity against Staphylococcus epidermidis ATCC 12228 after 20 hrs by CLSI based-broth microdilution method; assay type: functional; conditions: ATCC 12228, 20 h
[12] = Apparent permeability across apical to basolateral membrane in human Caco2 cells at 10 ug/ml by LC-MS/MS analysis; assay type: ADME, cell-based; conditions: Caco-2
Outline: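 Caco-2 monolayers grown 21–28 days on Transwell polycarbonate membranes, TEER ≥165 Ω cm2; preincubated 20 min at 37 °C in transport buffer; apical-to-basolateral transport only, pH 7.4 on both sides; receiver sampled over time under sink conditions; concentrations measured by LC–MS/MS.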

HepG2 = experiment: Cytotoxicity against human HepG2 cells after 48 to 72 hrs by MTT assay; assay type: cell-based
Streptococcus pneumoniae [13] = experiment: Antibacterial activity against Streptococcus pneumoniae ATCC 49619 assessed as reduction in bacterial ATP production at 0.25 to 16 times MIC measured up to 6 hrs by BacTiter-Glo assay; assay type: functional, organism-based
Outline: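 Log-phase S. pneumoniae, about 1.5 × 10^6 CFU/mL in BHI containing compound at several concentrations, untreated control included; grown at 37 °C, 200 rpm, 5% CO2; samples taken at 0, 2, 4 and 6 h; ATP measured by BacTiter-Glo luminescence; triplicate.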

Staphylococcus aureus [14] = experiment: Bactericidal activity against Staphylococcus aureus ATCC 25923 assessed as decrease in CFU count at 16 times MIC measured over 6 hrs by time kill assay; assay type: functional, organism-based
Staphylococcus aureus [15] = experiment: Effect on total protein level in Staphylococcus aureus ATCC 29213 at 1/4 to 1/8 times MIC; assay type: functional, organism-based
Streptococcus pneumoniae [16] = experiment: Bactericidal activity against Streptococcus pneumoniae ATCC 49619 at 4 to 16 times MIC measured over 6 hrs by time kill assay; assay type: functional, organism-based
Staphylococcus aureus [17] = experiment: Effect on total DNA level in Staphylococcus aureus ATCC 29213 at 1/4 to 1/8 times MIC by fluorimetric method; assay type: functional, organism-based
Streptococcus agalactiae [18] = experiment: Bacteriostatic activity against Streptococcus agalactiae ATCC 12386 at 16 times MIC measured over 6 hrs by time kill assay; assay type: functional, organism-based
Streptococcus pneumoniae [19] = experiment: Bacteriostatic activity against Streptococcus pneumoniae ATCC 49619 assessed as decrease in bacterial growth at 4 to 16 times MIC measured over 6 hrs by time kill assay relative to control; assay type: functional
Staphylococcus aureus [20] = experiment: Bacteriostatic activity against Staphylococcus aureus ATCC 25923 at 16 times MIC measured over 6 hrs by time kill assay; assay type: functional, organism-based
Streptococcus agalactiae [21] = experiment: Bactericidal activity against Streptococcus agalactiae ATCC 12386 assessed as decrease in CFU count at 16 times MIC measured over 6 hrs by time kill assay; assay type: functional, organism-based
Bacillus subtilis [22] = experiment: Inhibition of RNAP subunit beta' interaction with sigma factor A assessed as RNAP delocalization from nucleoid at 0.5 times MIC incubated for 15 mins by confocal microscopy
Streptococcus pneumoniae [23] = experiment: Bacteriostatic activity against Streptococcus pneumoniae ATCC 49619 at 1 times MIC measured over 6 hrs by time kill assay; assay type: functional, organism-based
Streptococcus pneumoniae [24] = experiment: Antibacterial activity against Streptococcus pneumoniae ATCC 49619 assessed as reduction in pneumolysin release at 0.25 to 0.5 times MIC incubated for 16 to 20 hrs by Western blot analysis; assay type: functional, organism-based
Outline: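 Overnight static culture in brain–heart infusion broth, with or without serially diluted compound; rifampicin and ceftriaxone controls at twofold dilutions from 2 to 0.002 μg/mL; untreated control. […] Western blot probed with rabbit polyclonal anti-pneumolysin (1:1000) and HRP anti-rabbit secondary, ECL chemiluminescence; band intensity normalized to untreated control.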

Bacillus subtilis [25] = experiment: Inhibition of RNAP subunit beta' interaction with sigma factor A assessed as diffusion of RNAP into cytosolic region at 1 to 2 times MIC incubated for 15 mins by confocal microscopy
[26] = Inhibition of N-terminal SmBiT-fused Bacillus subtilis RNAP subunit beta' CH region expressed in Escherichia coli BL21(DE3)pLysS interaction with C- terminal LgBiT-fused Bacillus subtilis RNA polymerase sigma factor SigA expressed in Escherichia coli BL21(DE3)pLysS preincubated for 10 mins followed by RNA polymerase sigma factor SigA addition and measured after 10 mins by nano-glo luciferase assay
Outline: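 Split-luciferase complementation in PBS: N-SmBiT-CH (2.5 μM stock) mixed with compound at desired concentrations, 10 min at 37 °C. C-LgBiT-σA (2.5 μM stock) then added, another 10 min at 37 °C. Equal volume of Nano-Glo substrate added and luminescence read. No-drug control included. Run in triplicate with technical repeats.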

Structure (SMILES): O=C(O)c1ccccc1C(=O)c1ccc(Sc2ccc(Cl)c(Cl)c2)c([N+](=O)[O-])c1
- MIC (Streptococcus pneumoniae [1]): 8 µg/mL (≈ 17.8 µM)
- MIC [2]: 32 µg/mL (≈ 71.4 µM)
- MIC (Enterococcus faecalis): 32 µg/mL (≈ 71.4 µM)
- hemolysis [3]: < 10%
- MIC (Staphylococcus aureus [4]): > 256 µg/mL
- CC50 (A549): 76.7 µM
- MIC (Streptococcus pyogenes): 16 µg/mL (≈ 35.7 µM)
- MIC (Klebsiella pneumoniae): > 256 µg/mL
- MIC (Acinetobacter baumannii): > 256 µg/mL
- MIC (Staphylococcus aureus [5]): 16 µg/mL (≈ 35.7 µM)
- MIC (Streptococcus agalactiae [6]): 16 µg/mL (≈ 35.7 µM)
- IC50 [7]: 20.4 µM
- MIC (Pseudomonas aeruginosa): > 256 µg/mL
- selectivity ratio [8]: 9
- selectivity ratio [9]: 7
- MIC (Staphylococcus aureus [10]): 16 µg/mL (≈ 35.7 µM)
- MIC (Enterobacter cloacae): > 256 µg/mL
- MIC (Escherichia coli): > 256 µg/mL
- MIC [11]: 16 µg/mL (≈ 35.7 µM)
- Papp A→B at 10 ug/ml [12]: 35 ×10⁻⁶ cm/s
- CC50 (HepG2): 63.8 µM

Structure (SMILES): O=C(O)c1ccc(Cl)cc1NCc1ccc(Sc2ccc(Cl)c(Cl)c2)c([N+](=O)[O-])c1
- Activity (Streptococcus pneumoniae [13]): Active
- MIC [2]: 2 µg/mL (≈ 4.13 µM)
- MIC (Enterococcus faecalis): 4 µg/mL (≈ 8.27 µM)
- Activity (Staphylococcus aureus [14]): inactive
- Activity (Staphylococcus aureus [15]): Active
- Activity (Staphylococcus aureus [4]): Active
- CC50 (A549): 75.7 µM
- Activity (Streptococcus pneumoniae [16]): inactive
- MIC (Streptococcus pyogenes): 1 µg/mL (≈ 2.07 µM)
- Activity (Staphylococcus aureus [17]): inactive
- Activity (Streptococcus agalactiae [18]): Active
- MIC (Klebsiella pneumoniae): > 256 µg/mL
- log(activity) (Streptococcus pneumoniae [19]): 2
- MIC (Acinetobacter baumannii): > 256 µg/mL
- MIC (Staphylococcus aureus [5]): 4 µg/mL (≈ 8.27 µM)
- MIC (Streptococcus agalactiae [6]): 2 µg/mL (≈ 4.13 µM)
- Activity (Staphylococcus aureus [20]): Active
- IC50 [7]: 6.8 µM
- Activity (Streptococcus agalactiae [21]): inactive
- inhibition (Bacillus subtilis [22]): Active
- MIC (Pseudomonas aeruginosa): > 256 µg/mL
- selectivity ratio [8]: 37
- selectivity ratio [9]: 36
- Activity (Streptococcus pneumoniae [23]): Active
- MIC (Staphylococcus aureus [10]): 4 µg/mL (≈ 8.27 µM)
- Activity (Streptococcus pneumoniae [24]): Active
- MIC (Enterobacter cloacae): > 256 µg/mL
- MIC (Escherichia coli): > 256 µg/mL
- MIC [11]: 2 µg/mL (≈ 4.13 µM)
- inhibition (Bacillus subtilis [25]): Active
- CC50 (HepG2): 74.4 µM

Structure (SMILES): O=C(O)c1ccccc1NCc1ccc(Sc2ccc(Cl)c(Cl)c2)c([N+](=O)[O-])c1
- MIC [2]: 4 µg/mL (≈ 8.9 µM)
- MIC (Enterococcus faecalis): 8 µg/mL (≈ 17.8 µM)
- hemolysis [3]: < 10%
- CC50 (A549): 252 µM
- MIC (Streptococcus pyogenes): 4 µg/mL (≈ 8.9 µM)
- MIC (Klebsiella pneumoniae): > 256 µg/mL
- MIC (Acinetobacter baumannii): > 256 µg/mL
- MIC (Staphylococcus aureus [5]): 8 µg/mL (≈ 17.8 µM)
- IC50 [26]: 11.6 µM
- MIC (Streptococcus agalactiae [6]): 4 µg/mL (≈ 8.9 µM)
- MIC (Pseudomonas aeruginosa): > 256 µg/mL
- selectivity ratio [8]: 57
- selectivity ratio [9]: 38
- MIC (Staphylococcus aureus [10]): 4 µg/mL (≈ 8.9 µM)
- MIC (Enterobacter cloacae): > 256 µg/mL
- MIC (Escherichia coli): > 256 µg/mL
- MIC [11]: 4 µg/mL (≈ 8.9 µM)
- Papp A→B at 10 ug/ml [12]: 36.2 ×10⁻⁶ cm/s
- CC50 (HepG2): 170 µM
